Bioassay records deposited in PubChem by several laboratories.
CHOP inh: inhibitors of CHOP promoter induction, primary screen, cell-based, unfolded protein response, luciferase reporter; CHO-K1 CHOP-promoter luciferase, tunicamycin-induced, 15-18 h; inhibition, % at 10 µM; hit rate 3.8% among 220,000; AID 2732, 2010;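 active = compounds that reduced the stress-induced luciferase reporter signal by more than about 70% of percent inhibition, limit read from the data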;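 note: 0% = tunicamycin plus vehicle and 100% = wells without tunicamycin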
UPR XBP1 act: activators of adaptive XBP1 UPR arm, primary screen, cell-based, CHO-XBP1 luciferase reporter, luminescence, uHTS | IRE1-XBP1 UPR activation; percent of tunicamycin response, DMSO as zero | activation, % at 20 µM | hit rate 0.33% among 330,000 | AID 463104, 2010;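 active = versus positive control, 20 µM dose yields 30% or more activation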;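 note: 100% = tunicamycin at 10 µg/mL and 0% = DMSO only wells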
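assay system = CHO-XBP1 luciferase reporter cells | amount = 1000 cells/well | buffer or medium = F12 plus 10% FBS | compound dosing = single point, 20 µM final compound, 1% DMSO | incubation = 16-18 h cell attachment at 37 °C, then 6 h compound exposure | detection = Steady-Glo luminescence read | controls = tunicamycin 10 µg/mL and vehicle-only wells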
Jurkat NFkB inh: inhibitors of induced NF-kB luciferase reporter, primary screen, TCR NF-kB activation inhibitor project, cell-based, luminescence, uHTS; Jurkat, PMA/ionomycin-induced NF-kB luciferase reporter; inhibition, % at 4 µM; hit rate 0.53% among 330,000; AID 435003, 2010; in the data active = inhibition above about 50%
697 NFkB inh: inhibitors of PMA/ionomycin-induced NF-kB reporter, 697 cells, primary screen, B-cell NF-kB inhibitor project, cell-based, luminescence, uHTS; hit rate 0.33% among 330,000; 697 B-cell NF-kB luciferase reporter, 16 h; AID 435022, 2010; inhibition, % at 4 µM; in the data active = inhibition above about 35%
UPR CHOP act: activators of apoptotic CHOP UPR arm, primary screen, cell-based, CHO-CHOP luciferase reporter, luminescence, uHTS; UPR activation; percent of tunicamycin response over DMSO baseline; activation, % at 10 µM; hit rate 0.34% among 330,000; AID 449763, 2010;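 active = at 10 µM dose, activation of 40% or more, normalized to positive control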;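 note: 100% = tunicamycin at 10 µg/mL and 0% = DMSO alone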
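Assay system: CHO cells with stable CHOP pathway luciferase reporter; Buffer or medium: F12 plus 10% serum; Times: 16-18 h cell attachment, then 6 h compound exposure, 37 °C; Signal: luciferase luminescence; Read-out basis: percent activation relative to tunicamycin control; Control set: tunicamycin high control, DMSO low control.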
CHOP inh conf: retest of CHOP induction inhibitors, confirmation, cell-based. shares compounds with CHOP inh. CHO-CHOP promoter luciferase reporter, tunicamycin-induced, luminescence. inhibition, % at 10 µM. hit rate 45% among 2,100;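 active = mean of three repeat readings of reporter signal inhibition above a set limit, cut at about 70% in these data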;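 note: 0% = tunicamycin plus vehicle and 100% = wells lacking tunicamycin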
Jurkat NFkB conf: PMA/ionomycin-induced NF-kB reporter inhibitors, Jurkat retest, confirmation, T-cell NF-kB inhibitor project, cell-based, luminescence, single concentration. shares compounds with Jurkat NFkB inh. Jurkat NF-kB luciferase, 16 h. inhibition, % at 4 µM. hit rate 27% among 2,700. AID 435020, 2010;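 active = inhibition reaching about 45% at 4 µM in either replicate, limit read from the data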;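 note: plate controls were PMA/ionomycin stimulated DMSO wells for no effect and unstimulated DMSO wells for full effect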
697 NFkB conf: PMA/ionomycin-induced NF-kB reporter inhibitors, 697 retest, confirmation, B-cell NF-kB inhibitor project, cell-based, luminescence, single concentration | shares compounds with 697 NFkB inh | 697 B-cell NF-kB luciferase, 16 h | inhibition, % at 4 µM | hit rate 35% among 2,000 | AID 449746, 2010; in the data active = inhibition mostly above about 28%, no sharp cut-off; inactive = mostly below about 22%
CHOP UPR conf: activators of apoptotic CHOP UPR arm, confirmation, cell-based, CHO-CHOP luciferase reporter, single concentration; shares compounds with UPR CHOP act; CHO-CHOP cells, CHOP-luciferase reporter luminescence; percent of tunicamycin response, DMSO as zero; activation, % at 10 µM; hit rate 64% among 1,000; AID 463112, 2010; in the data active = activation above about 33%;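 note: 0% = DMSO wells and 100% = tunicamycin 10 µg/mL wells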
Starred values were filed as active, the others as inactive; i = inactive; · = not tested or not shown. This excerpt belongs to a sample that is enriched for hits.

SMILES	CHOP inh	UPR XBP1 act	Jurkat NFkB inh	697 NFkB inh	UPR CHOP act	CHOP inh conf	CHOP UPR conf	others
CC(=O)NCc1ccc(C(=O)CCl)s1	108*	-9	6	15	64*	107*	-5
C/C(=N\Nc1ccc([N+](=O)[O-])cc1)c1ccc(C#N)cc1	-13	0	3	0	-1	·	·
CC(=O)NCc1ccc(C(=O)CCl)cc1	106*	-3	-2	20	113*	-3	-10
NC(=O)c1ccccc1OCC(=O)Nc1ccc(Cl)c(Cl)c1	-43	0	-187	-372	1	·	·	Jurkat NFkB conf=-121;697 NFkB conf=-389
COC(=O)c1ccc2c(c1)C(C)(C)C(/C=C/c1ccc(OC)c(OC)c1OC)=[N+]2C	·	-14	9	-22	64*	141*	-11
Cc1ccc(/C=C2\SC(=S)N(CCCC(=O)Nc3ccc(O)cc3)C2=O)cc1	100*	-1	-1	92*	-7	114*	·	697 NFkB conf=90*
O=C(c1ccccc1)n1c(=S)nc2ccccn21	·	-9	-157	-319	-8	·	·	Jurkat NFkB conf=-61;697 NFkB conf=-274
Cc1ccc(-c2nn(-c3ccccc3)cc2C=C2C(=O)CC(C)(C)CC2=O)cc1	98*	13	-35	-50	48*	-9	206*
COC(=O)CSC1=C(C#N)C(=O)NC(c2ccccc2)S1 (configuration not stated)	99*	-3	-9	-1	88*	51	29
O=C(Nc1ccc(-c2noc(-c3cccs3)n2)cc1)c1cccnc1	36	3	-101	-289	2	·	·	697 NFkB conf=-280
COc1ccc(CNC[C@@H](CCCCN(C)Cc2ccc(OC)cc2)N2C[C@H](c3ccccc3)N(CCc3ccc(Cl)c(Cl)c3)C(=O)C2=O)cc1	105*	13	2	14	134*	-131	147*
Cc1cc(C(=O)CCl)c(C)n1-c1cccc(S(=O)(=O)N2CCOCC2)c1	103*	-5	3	24	207*	76*	64*
CC(C)(C)c1ccc(C(=O)Nc2ccc(CC(=O)O)cc2)o1	98*	-5	60*	84*	-9	92*	·	Jurkat NFkB conf=73*;697 NFkB conf=86*
COCCn1c(C)cc(C(=O)CSc2nc3ccccc3c(=O)n2Cc2ccco2)c1C	27	-1	-159	-276	5	·	·	Jurkat NFkB conf=5;697 NFkB conf=-103
Cc1ccc(-c2nc3cc(NC(=O)C(C)C)ccc3o2)cc1C	57	-1	-251	i	-3	·	·	Jurkat NFkB conf=-43;697 NFkB conf=i
COc1ccc2nc(NC(C)=O)sc2c1	-15	0	-70	-95	4	·	·
O=C(O)c1ccc(N/N=C/c2cccc(C(F)(F)F)c2)cc1	·	0	-20	-443	4	·	·	697 NFkB conf=18
Cc1nn(C(C)(C)C)c(C)c1/C=N/OC(=O)Nc1ccc(Cl)cc1	99*	-11	75*	52*	-10	117*	·	Jurkat NFkB conf=95*;697 NFkB conf=63*
O=c1nc(Nc2ccc(OCc3ccccc3)cc2)sc2ncccc12	102*	0	-55	i	-1	-24	·	697 NFkB conf=i
Cc1ccc(CNC(=O)C2CCC(=O)N(CCc3cccc(F)c3)C2)cc1 (configuration not stated)	·	-3	-2	15	2	·	·
CS(=O)(=O)c1nc(-c2ccc(Br)cc2)cc(-c2ccccc2)c1C#N	108*	11	29	22	279*	-30	130*
Cc1nn(-c2ccccc2Cl)c(Cl)c1/C=N/Nc1nc2ccccc2s1	97*	-3	67*	-223	-6	98*	·	Jurkat NFkB conf=86*
Nc1nnnn1/N=C/C(Br)=C/c1ccccc1	·	-3	57*	-61	109*	90*	64*	Jurkat NFkB conf=16
Cc1cccc(/C=N/NC(=O)c2ccc3c(c2)OCCO3)c1O	·	-10	-112	-352	-6	·	·	697 NFkB conf=-465
COc1ccc(C(=O)Nc2ccccc2C(=O)N/N=C/c2cccc3ccccc23)cc1	56	-1	-50	-351	2	·	·	697 NFkB conf=-186
SMILES	CHOP inh	UPR XBP1 act	Jurkat NFkB inh	697 NFkB inh	UPR CHOP act	CHOP inh conf	CHOP UPR conf	others
COc1ccc(OCc2cccc(C(=O)O)c2)cc1	105*	-14	88*	80*	-11	126*	·	Jurkat NFkB conf=88*;697 NFkB conf=71*
CCOCCCNC(=O)/C(C#N)=C/c1ccc(-c2ccc(S(=O)(=O)N3CCOCC3)cc2)o1	-7	1	10	-25	1	·	·
CC(C)N=c1scc(-c2ccco2)n1/N=C/c1ccc(O)c(O)c1	100*	20	4	-62	159*	-17	127*
COc1ccc(C(=O)C(Sc2nnc(C)c(=O)[nH]2)c2ccc(OC)cc2)cc1 (configuration not stated)	-3	-2	10	11	0	·	·
Cc1ccc(Nc2nc3ccccc3s2)cc1	46	5	-153	-288	7	·	·	Jurkat NFkB conf=-124;697 NFkB conf=-265
COc1ccc(NC(=O)N2CCC(CO)(CC3CCCCO3)CC2)c(OC)c1 (configuration not stated)	8	1	-1	10	1	·	·
O=C(NS(=O)(=O)N1CCCC1)C1=C(N2CCCC2)COC1=O	·	0	-7	-12	-2	·	·
O=C(CN1CCc2ccccc2C1)Nc1ccccc1C(=O)NC1CC1	·	-3	3	3	2	·	·
Cc1cc(C)c(C(CC(=O)c2cccs2)C(C#N)C#N)c(C)c1 (configuration not stated)	103*	-1	-65	-33	47*	58	95*
Cc1c(C2(O)CCCCC2)[nH]c2ccc(C(F)(F)F)cc12	·	1	-57	-357	5	·	·	697 NFkB conf=-175
Cn1nc([N+](=O)[O-])c(C(C#N)c2ccccn2)c(Cl)c1=O (configuration not stated)	103*	-4	-2	-12	73*	49	49*
C=C1C(=O)C=C2CN(C(=O)c3ccccc3)[C@@](Cc3ccc(F)cc3)(C(=O)OC)[C@@H]12	109*	-10	83*	i	-9	128*	·	Jurkat NFkB conf=76*;697 NFkB conf=-250
C=C1C(=O)O[C@@H]2C[C@@H](C)[C@@H]3C=CC(=O)[C@@]3(C)[C@@H](OC(C)=O)[C@H]12	107*	-9	96*	100*	-8	120*	·	Jurkat NFkB conf=98*;697 NFkB conf=100*
CC(C)c1nnc(SCC(=O)N2CCc3ccccc32)n1N	9	1	10	12	2	·	·
